Experimental data taken from ChEMBL document CHEMBL3763092, “Design and synthesis of pyrrolobenzodiazepine-gallic hybrid agents as p53-dependent and -independent apoptogenic signaling in melanoma cells” (Eur J Med Chem, 2016).
Calls of active or inactive are those of the source. The rule behind the calls is not given here.

Experiments:
[1] = Cytotoxicity against p53 knockout human H1299 cells assessed as cell viability at 1 uM after 24 hrs by MTT assay; assay type: functional; details: NCI-H1299, 24 h, read-out: Activity
Summary of the method: (§1)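 Cells were exposed to compound at 1 µM for 24 h, then growth and viability were read by MTT assay. Media: A375 in DMEM; RPMI7951 and MCF-7 in MEM; A549 in RPMI1640; H1299 in DMEM-F12; all with 10% FCS and penicillin/streptomycin, at 37 °C and 5% CO2. Fibroblasts came from adult foreskin. DMSO stocks were 10 mM.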

[2] = Cytotoxicity against human fibroblast cells expressing p53 wild type assessed as cell viability at 1 uM after 24 hrs by MTT assay; assay type: cell-based; details: read-out: Activity; summary of the method: as §1
A-375 [3] = assay: Cytotoxicity against human A375 cells expressing p53 wild type assessed as cell viability at 1 uM after 24 hrs by MTT assay; assay type: functional; details: A-375, 24 h, read-out: Activity; summary of the method: as §1
A549 = assay: Cytotoxicity against human A549 cells assessed as cell viability at 1 uM after 24 hrs by MTT assay; assay type: functional; details: A549, 24 h, read-out: Activity; summary of the method: as §1
MCF7 = assay: Cytotoxicity against human MCF7 cells expressing p53 wild type assessed as cell viability at 1 uM after 24 hrs by MTT assay; assay type: functional; details: MCF7, 24 h, read-out: Activity; summary of the method: as §1
[4] = Cytotoxicity against human RPMI7951 cells expressing p53 mutant assessed as cell viability at 1 uM after 24 hrs by MTT assay; assay type: functional; details: RPMI-7951, 24 h, read-out: Activity; summary of the method: as §1
A-375 [5] = assay: Induction of apoptosis in human A375 cells expressing p53 wild type assessed as increase in cleaved caspase-3 levels at 0.5 uM after 24 hrs by western blot analysis; assay type: functional, cell-based
Summary of the method: (§2)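 A375 cells were exposed to 0.5 µM for 24 h, and lysates were immunoblotted with specific antibodies (p53, Cdc25c, p-Chk1, Bcl-xL, PARP, caspase-3). GAPDH served as loading control. Three independent experiments.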

A-375 [6] = assay: Induction of apoptosis in human A375 cells expressing p53 wild type assessed as increase in cleaved PARP levels at 0.5 uM after 24 hrs by western blot analysis; assay type: functional, cell-based; summary of the method: as §2
A-375 [7] = assay: Induction of apoptosis in human A375 cells expressing p53 wild type assessed as decrease in Bcl-xl levels at 0.5 uM after 24 hrs by western blot analysis; assay type: functional, cell-based; summary of the method: as §2
A-375 [8] = assay: Induction of apoptosis in human A375 cells expressing p53 wild type assessed as increase in p53 levels at 0.5 uM after 24 hrs by western blot analysis; assay type: functional, cell-based; summary of the method: as §2
Mus musculus = assay: Toxicity in ICR mouse xenografted with mouse B16 cells assessed as change in body weight at 2 to 4 mg/kg, iv; assay type: organism-based; details: in vivo
Summary of the method: (§3)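 Female ICR mice, seven weeks old, inoculated s.c. in the footpad with 1 × 10^6 B16 cells in 20 µl PBS. Once tumors reached a mean diameter of 4-7 mm (day 0), mice were randomized into groups of three and dosed i.v. at 0, 2, 4 mg/kg. Two perpendicular tumor diameters and body weight were taken at least 3 times weekly. T/C% was calculated from relative tumor volume; body weight is expressed as % of day 0. Statistics by t-test.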

A-375 [9] = assay: Induction of reactive oxygen species generation in human A375 cells expressing p53 wild type assessed as increase in intracellular H2O2 level at 0.5 uM after 24 hrs by DCFH-DA staining based fluorescence analysis; assay type: functional, cell-based
Summary of the method: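 A375 cells were treated with 0.5 µM for 0, 12 and 24 h and stained with DCFH-DA to detect intracellular H2O2.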

B16 [10] = assay: Antitumor activity against mouse B16 cells xenografted in ICR mouse assessed as decrease in tumor growth administered via interavenous; assay type: functional, cell-based; summary of the method: as §3
A-375 [11] = assay: Induction of apoptosis in human A375 cells expressing p53 wild type assessed as lysosomal H+ concentration at 0.5 uM after 24 and 48 hrs by flow cytometric analysis; assay type: functional, cell-based
Summary of the method: (§4)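 Cells were loaded with LysoTracker Green (75 nM) for 15 min at 37 °C before treatment with 0.5 µM for the indicated times. After washing, mean fluorescence was quantified by flow cytometry. For p53 knockdown, A375 cells (6 × 10^4/well, antibiotic-free DMEM) were transfected with 30 nM tp53 siRNA or non-target siRNA using Lipofectamine RNAiMAX and harvested at 24 h.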

A-375 [12] = assay: Induction of apoptosis in human A375 cells expressing p53 wild type assessed as decrease in bcl-xl mRNA level by RT- qPCR analysis; assay type: functional, cell-based; details: TDE = time-dependent effect
Summary of the method: (§5)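 Quantitative real-time PCR on A375 cells over a time course, measuring p53, bax and bcl-xl mRNA normalized to GAPDH mRNA.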

A-375 [13] = assay: Induction of apoptosis in human A375 cells expressing p53 wild type assessed as increase in bax mRNA level by RT- qPCR analysis; assay type: functional, cell-based; details: TDE = time-dependent effect; summary of the method: as §5
A-375 [14] = assay: Induction of DNA lesion in human A375 cells expressing p53 wild type assessed as increase in 8-oxoguanine expression at 0.5 uM after 24 hrs by immunohistochemical analysis; assay type: functional, cell-based
Summary of the method: (§6)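 A375 cells on coverslips (1 × 10^4) were treated with 0.5 µM for 24 h. Cells were fixed in 4% formaldehyde for 5 min at 4 °C, permeabilized with 0.5% Triton X-100, and blocked with 5% BSA at 37 °C for 45 min. Primary antibodies were applied for 1 h at RT: mouse anti-p-ATR and anti-p-ATM 1:1000, anti-8-oxoguanine 1:250, COX IV and cytochrome c 1:1000. Secondary antibodies (rhodamine for 8-oxoguanine) followed for 30 min. DAPI counterstain.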

A-375 [15] = assay: Induction of DNA damage in human A375 cells expressing p53 wild type assessed as increase in ATR/ATM activation at 0.5 uM after 24 hrs by immuohistochemistry analysis; assay type: functional, cell-based; summary of the method: as §6
RPMI-7951 [16] = assay: Induction of apoptosis in human RPMI7951 cells expressing p53 mutant assessed as decrease in lysosomal H+ concentration at 0.5 uM after 24 and 48 hrs by flow cytometric analysis; assay type: functional, cell-based; summary of the method: as §4
A-375 [17] = assay: Decrease in Cdc25c level in human A375 cells expressing p53 wild type at 0.5 uM after 24 hrs by western blot analysis; assay type: functional, cell-based; summary of the method: as §2
A-375 [18] = assay: Induction of apoptosis in human A375 cells expressing p53 wild type assessed as increase release of cytochrome c from mitochondria to cytosol at 0.5 uM after 24 hrs by immunofluorescence analysis; assay type: functional, cell-based; summary of the method: as §6
A-375 [19] = assay: Effect on cell cycle distribution in human A375 cells expressing p53 wild type assessed as number of cells at subG1 phase at 0.5 uM after 24 hrs by FACS analysis (reference value: 1 %); assay type: functional
A-375 [20] = assay: Induction of apoptosis in human A375 cells transfected with siRNA p53 assessed as decrease in lysosomal H+ concentration at 0.5 uM after 24 and 48 hrs by flow cytometric analysis; assay type: functional, cell-based; summary of the method: as §4
A-375 [21] = assay: Induction of apoptosis in human A375 cells expressing p53 wild type assessed as decrease in mitochondrial membrane potential at 0.5 uM after 12 hrs by DiOC6 dye based flow cytometry; assay type: functional, cell-based
Summary of the method: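 A375 cells were treated with 0.5 µM for 0, 12 and 24 h, labeled with DiOC6 and analyzed by flow cytometry. Three independent experiments.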

RPMI-7951 [22] = assay: Induction of apoptosis in human RPMI7951 cells expressing p53 mutant assessed as increased release of cytochrome c to cytosol at 0.5 uM by immunofluorescent staining analysis; assay type: functional, cell-based
Summary of the method: (§7)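 RPMI7951 cells on coverslips (1 × 10^4) were treated with 0.5 µM for 24 h. Immunofluorescence steps: fixation in 4% formaldehyde, permeabilization with 0.5% Triton X-100, blocking with 5% BSA. Primary antibodies: rabbit anti-cathepsin D and mouse anti-LAMP-1 at 1:500, cytochrome c and COX IV at 1:1000, 1 h at RT. Secondary antibodies for 30 min. DAPI counterstain.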

RPMI-7951 [23] = assay: Induction of apoptosis in human RPMI7951 cells expressing p53 mutant assessed as PARP cleavage at 0.5 uM after 24 hrs by western blot analysis; assay type: functional, cell-based
A-375 [24] = assay: Effect on cell cycle distribution in human A375 cells expressing p53 wild type assessed as number of cells at G2/M phase at 0.5 uM after 24 hrs by FACS analysis (reference value: 12.1 %); assay type: functional
A-375 [25] = assay: Induction of apoptosis in human A375 cells expressing p53 wild type assessed as increase in p53 mRNA level by RT- qPCR analysis; assay type: functional, cell-based; details: TDE = time-dependent effect; summary of the method: as §5
RPMI-7951 [26] = assay: Cytotoxicity against human RPMI7951 expressing p53 mutant cells assessed as colony formation at 0.5 uM after 10 days by SRB assay; assay type: functional, cell-based
Summary of the method: (§8)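 Cells were seeded at 100 per well and treated from the second day. Medium containing 0.5 µM agent was renewed every 3 days. After 10 days of treatment, colonies were stained with SRB and photographed. Three independent experiments.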

A-375 [27] = assay: Effect on cell cycle distribution in human A375 cells expressing p53 wild type assessed as number of cells at S-phase at 0.5 uM after 24 hrs by FACS analysis (reference value: 13.8 %); assay type: functional
B16 [28] = assay: Induction of apoptosis in mouse B16 cells at 0.5 uM after 24 hrs by FITC-annexin V/PI staining based fluorescence microscopy; assay type: functional, cell-based
Summary of the method: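 B16 cells were seeded on coverslips at 3 × 10^5 per well, allowed to attach for 24 h, then exposed to 0.5 µM for 24 h. After PBS washes, cells were stained with annexin V-FITC and PI (plus Hoechst33258) for at least 15 min at RT in the dark and viewed by fluorescence microscopy.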

A-375 [29] = assay: Effect on cell cycle distribution in human A375 cells expressing p53 wild type assessed as number of cells at G0/G1 phase at 0.5 uM after 24 hrs by FACS analysis Rvb = 74.1 %); assay type: functional
A-375 [30] = assay: Increase in Chk1 phosphorylation in human A375 cells expressing p53 wild type at 0.5 uM after 24 hrs by western blot analysis; assay type: functional, cell-based; summary of the method: as §2
RPMI-7951 [31] = assay: Induction of apoptosis in human RPMI7951 cells expressing p53 mutant assessed as increased release of cathepsin D to cytosol at 0.5 uM by immunofluorescent staining analysis; assay type: functional, cell-based; summary of the method: as §7
A-375 [32] = assay: Cytotoxicity against human A375 cells expressing p53 wild type assessed as colony formation at 0.5 uM after 10 days by SRB assay; assay type: functional, cell-based; summary of the method: as §8

COc1cc2c(cc1OCCCCCNC(=O)c1cc(OC)c(OC)c(OC)c1)N=C[C@@H]1CCCN1C2=O
viability at 1 µM [1]: 96.9%
viability at 24 h, 1 µM [2]: 98.7%
viability at 1 µM (A-375 [3]): 74.7%
viability at 1 µM (A549): 96.8%
viability at 1 µM (MCF7): 101%
viability at 1 µM [4]: 111%

COc1cc2c(cc1OCCCCCCOc1cc(OC)c(OC)c(OC)c1)N=C[C@@H]1CCCN1C2=O
Activity (A-375 [5]): Active
viability at 1 µM [1]: 90.2%
viability at 24 h, 1 µM [2]: 93.4%
viability at 1 µM (A-375 [3]): 84.8%
Activity (A-375 [6]): Active
Activity (A-375 [7]): Active
viability at 1 µM (A549): 101%
viability at 1 µM (MCF7): 79%
Activity (A-375 [8]): Active
viability at 1 µM [4]: 55.9%

COc1cc2c(cc1OCCCCOc1cc(OC)c(OC)c(OC)c1)N=C[C@@H]1CCCN1C2=O
Activity (Mus musculus): Non-toxic
Activity (A-375 [9]): Active
Activity (A-375 [5]): Active
viability at 1 µM [1]: 73%
inhibition (B16 [10]): Dose-dependent effect
Activity (A-375 [11]): inactive
Activity (A-375 [12]): tde
Activity (A-375 [13]): tde
viability at 24 h, 1 µM [2]: 109%
viability at 1 µM (A-375 [3]): 37.4%
Activity (A-375 [14]): Active
Activity (A-375 [15]): Active
Activity (RPMI-7951 [16]): Active
Activity (A-375 [6]): Active
inhibition (A-375 [17]): Active
Activity (A-375 [18]): Active
Activity (A-375 [19]): 15.8%
Activity (A-375 [20]): Active
Activity (A-375 [21]): Active
Activity (A-375 [7]): Active
Activity (RPMI-7951 [22]): Active
viability at 1 µM (A549): 77.9%
Activity (RPMI-7951 [23]): Active
Activity (A-375 [24]): 4.8%
viability at 1 µM (MCF7): 55.3%
Activity (A-375 [25]): tde
inhibition (RPMI-7951 [26]): Active
Activity (A-375 [8]): Active
Activity (A-375 [27]): 47.9%
Activity (B16 [28]): Active
Activity (A-375 [29]): 32.6%
Activity (A-375 [30]): Active
viability at 1 µM [4]: 62.3%
Activity (RPMI-7951 [31]): Active
inhibition (A-375 [32]): Active

COc1cc2c(cc1OCCCOc1cc(OC)c(OC)c(OC)c1)N=C[C@@H]1CCCN1C2=O
Activity (A-375 [5]): Active
viability at 1 µM [1]: 71.9%
viability at 24 h, 1 µM [2]: 97.3%
viability at 1 µM (A-375 [3]): 69.7%
Activity (A-375 [6]): Active
Activity (A-375 [7]): Active
viability at 1 µM (A549): 88.7%
viability at 1 µM (MCF7): 51.7%
Activity (A-375 [8]): Active
viability at 1 µM [4]: 59.5%
